For assay [1], the species on record is Ovis aries. The assay is described as follows: Activity at cyclooxygenase in sheep seminal vesicles assessed as oxygen consumption in presence of hematin. In short, it runs like this: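 Cyclooxygenase purified from seminal vesicles was supplemented with 0.5 uM hematin. Fatty acid came from a 9 mM heptane stock, dried under N2 just before use and resuspended in 0.1 M Tris-Cl pH 8.5 with 0.67 mM phenol. O2 uptake was read by oxygen electrode in 3-mL chambers. Arachidonic acid was run alongside as control substrate.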

The test system of a further assay is Platelet. Nature of the assay: Antiplatelet activity against human platelet rich plasma assessed as inhibition of ADP-induced platelet aggregation up to 5 mM incubated for 2 mins prior to ADP-challenge. Format: functional. Summed up:
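PRP came from citrated venous blood of aspirin-free human volunteers (200g, 20 min, RT), at 4-6 x 10^8 platelets/mL, with PPP as blank. Compound sodium salts, 50 mM in 0.1 M Na2CO3, were added as 0.01-0.05 mL to 0.5 mL of stirred PRP at 37 °C, 2 min before ADP. Aggregation was induced by 0.01 mL of 1 mM ADP and followed 2-3 min by aggregometer.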

The species named for the next assay is Homo sapiens. Nature of the assay: Activity at prostaglandin synthetase in ADP-induced human platelet rich plasma assessed as malondialdehyde formation up to 5 mM by spectrophotometric analysis. Summed up:
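After ADP aggregation, PRP (compound salts added 2 min pre-ADP) was held a further 27 min at 37 °C unstirred. Samples were quenched in 20% trichloroacetic acid/0.6 M HCl and centrifuged. Supernatant was heated 15 min in boiling water with 0.12 M thiobarbiturate (Tris, pH 7.0), then read at A533. MDA = PRP minus PPP signal; recovery was 75-80%.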

Assay [2] is filed under the species Ovis aries. The assay is described as follows: Reversible inhibition of cyclooxygenase in sheep seminal vesicles. In short, it runs like this:
(§1)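 Cyclooxygenase O2-electrode assay was run with 0.5 uM hematin in Tris-Cl pH 8.5 with 0.67 mM phenol. Inhibitor was preincubated with enzyme for progressively longer periods, up to 12 min. Degree of inhibition was compared across preincubation times to test for irreversible inactivation.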

Assay [3] addresses seed linoleate 13S-lipoxygenase-1 (Glycine max) (UniProt P08170). Nature of the assay: Activity at soybean lipoxygenase assessed as oxygen consumption.
For assay [4], the species on record is Ovis aries. The assay is described as follows: Irreversible inactivation of cyclooxygenase-mediated cyclooxygenation of arachidonic acid in sheep seminal vesicles up to 12 mins. In short, it runs like this: as §1
The nature of assay [5]: Competitive inhibition of cyclooxygenase-mediated cyclooxygenation of arachidonic acid in sheep seminal vesicles by Dixon plot analysis. Set-up: species or system Ovis aries. Summed up: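 Seminal vesicle cyclooxygenase was used with 0.5 uM hematin in 0.1 M Tris-Cl pH 8.5 containing 0.67 mM phenol. Activity was followed as O2 consumption by oxygen electrode in 3-mL chambers, with arachidonic acid as substrate. Ki was derived by Dixon graphical method from eight assays.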

Activity calls are given as the source filed them. No cut-off for these calls is given here.

`CCCCC/C=C\C/C=C\C/C=C\C/C=C\CCCC(=O)O`: the result in the assay filed under Ovis aries [1] was Active.

As to `CCCCC/C=C\C/C=C\C/C=C\CCCCCCC(=O)O`, the inhibition result in the assay with Platelet was “Active”. Also, the result in the assay filed under Homo sapiens was Active.

Usually Ki stands for the equilibrium dissociation constant of an inhibitor or competing ligand from its target. A higher Ki goes with weaker binding. As to `CCCCC/C(C)=C\C/C=C\C/C=C\CCCCCCC(=O)O`, the inhibition entry in the assay filed under Ovis aries [2] and with Platelet was “Active” throughout. Moreover, the outcome in the assay filed under Ovis aries [1], in the assay filed under Homo sapiens and in the assay filed under Ovis aries [4] was inactive. Also, the result in assay [3] was Active. This molecule gave a Ki in assay [5] of 2000 nM.

The values above are taken from ChEMBL document CHEMBL3272161, “Synthesis of prostaglandin synthetase substrate analogues. 2. (8Z,11Z,14Z)-15-Methyl-8,11,14-eicosatrienoic acid” (J Med Chem, 1977).
